Published values collected from several papers.
Target: Serine/threonine-protein kinase PAK 3 (PAK3, Homo sapiens, UniProt O75914)

SMILES | test | conditions | remaining binding [%]
O=C(NCCCN1CCOCC1)c1ccc(Nc2ncc(Cl)c(-c3ccc(Cl)s3)n2)cc1 | binding, competition with immobilised ligand | 1 µM | 77
CC(=O)c1c(NS(C)(=O)=O)c2cc(-c3ccc(Cl)cc3)c(-c3ccc(Cl)cc3Cl)nc2n(C)c1=O | cell-free assay, competition with immobilised ligand | 1 µM | 100
CN(C)c1nccc(-c2cnc3ncccn23)n1 | binding | 1 µM | 100
O=C(Nc1c[nH]nc1C(=O)NC1CCNCC1)c1cc(F)cc(F)c1 | binding, competition with immobilised ligand | 1 µM | 98
CN(CCCC(F)(F)F)c1nccc(-c2cnn3ncccc23)n1 | binding | 1 µM | 100
CNC(=O)[C@@H]1CC[C@@H](n2c(-c3ccc4cnccc4c3)nc3ccc(C(=O)NCc4cccc(C(N)=O)c4)cc32)C1 | binding, competition with immobilised ligand | 1 µM | 95
CS(=O)(=O)NCC[C@H](NC(=O)c1cncc2c1cnn2-c1ccc(F)cc1)c1ccnc(S(C)(=O)=O)c1 | cell-free assay, competition with immobilised ligand | 1 µM | 100
Cc1cnc(Nc2ccc(C(=O)N3CCC(N4CCCC4)CC3)cc2)nc1-c1cc2ccccc2s1 | binding, competition with immobilised ligand | 1 µM | 23
CN(c1nccc(-c2cnn3ncccc23)n1)C1CC1 | binding | 1 µM | 100
CCS(=O)(=O)c1cc2cc(C[C@](O)(CC(C)(C)c3ccc(F)cc3C(N)=O)C(F)(F)F)[nH]c2cn1 | cell-free assay, competition with immobilised ligand | 1 µM | 100
COc1ncc2cc3ccccc3nc2c1C#N | cell-free assay, competition with immobilised ligand | 5 µM | 100
Cc1c(NC(=O)c2cc(C(N)=O)nc3cc(F)ccc23)c(C(F)(F)F)nn1Cc1ccc(C(C)(C)C)cc1 | cell-free assay, competition with immobilised ligand | 1 µM | 100
C[C@H]1CCN(c2nccc(-c3cnn4ncccc34)n2)C1 | binding | 1 µM | 94
O=C1NC(c2ccccn2)Sc2ccccc21 (centres unmarked) | cell-free assay, competition with immobilised ligand | 1 µM | 83
CC1CCCN1c1nccc(-c2cnn3ncccc23)n1 (centres unmarked) | binding | 1 µM | 100
C[C@@H](c1ccc(-n2cnc3c(N)ncnc32)cc1)N1CCc2nn(C)c(Cc3ccccc3)c2C1=O | binding, competition with immobilised ligand | 0.1 µM | 71
O=C(c1ccc(Nc2ncc(Cl)c(-c3cc4ccccc4s3)n2)cc1)N1CCC(N2CCCC2)CC1 | binding, competition with immobilised ligand | 1 µM | 8.4
COc1ccc2c(c1)O[C@H](c1ccc(OC)c(OC)c1)C[C@@H]2NC(=O)C1(c2ccc3c(c2)OC(F)(F)O3)CC1 | cell-free assay, competition with immobilised ligand | 1 µM | 100
COc1cnc(Nc2cccc(S(N)(=O)=O)c2)nc1N1CCN(c2ccccc2)C(=O)C1 | binding, competition with immobilised ligand | 1 µM | 75
F[C@@H]1CCN(c2nccc(-c3cnn4ncccc34)n2)C1 | binding | 1 µM | 100
